Laboratory results taken from ChEMBL document CHEMBL5055627 (J Med Chem, 2021).
≈ marks a conversion by molar mass, not a printed value. Calls of active or inactive are those of the source. No cut-off for these calls is given here.

Tests used:
[1] = molecular target: T1, 20S immunoproteasome beta-2i subunit (Homo sapiens, UniProt P40306); assay: Inhibition of human 20S immunoproteasome beta-2i subunit at 100 uM using Z-VLR-AMC as substrate measured over 1.5 to 2 hrs by plate reader assay relative to control; conditions: probe Z-VLR-AMC, time 1.5-2 hrs
T1 sequence (P40306 whole entry): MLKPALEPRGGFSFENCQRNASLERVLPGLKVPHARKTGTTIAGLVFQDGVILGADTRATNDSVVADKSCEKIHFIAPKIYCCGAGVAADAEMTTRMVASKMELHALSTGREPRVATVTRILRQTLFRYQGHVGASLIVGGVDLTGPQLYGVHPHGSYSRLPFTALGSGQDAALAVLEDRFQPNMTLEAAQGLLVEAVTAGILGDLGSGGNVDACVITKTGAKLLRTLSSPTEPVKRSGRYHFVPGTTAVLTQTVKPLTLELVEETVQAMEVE
Procedure, shortened: (§1)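 Human c-20S β2c or i-20S β2i, activated with 6 nM PA28α, with 50 μM Z-VLR-AMC in 20 mM HEPES, 0.5 mM EDTA, pH 7.5. Compounds in 3-fold series from 100 μM.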

[2] = molecular target: T2, Proteasome subunit beta type-8 (Homo sapiens, UniProt P28062); assay: Inhibition of human 20S immunoproteasome beta-5i subunit using Suc-LLVY-AMC as substrate measured over 1.5 to 2 hrs by plate reader assay
T2 sequence (P28062 whole entry): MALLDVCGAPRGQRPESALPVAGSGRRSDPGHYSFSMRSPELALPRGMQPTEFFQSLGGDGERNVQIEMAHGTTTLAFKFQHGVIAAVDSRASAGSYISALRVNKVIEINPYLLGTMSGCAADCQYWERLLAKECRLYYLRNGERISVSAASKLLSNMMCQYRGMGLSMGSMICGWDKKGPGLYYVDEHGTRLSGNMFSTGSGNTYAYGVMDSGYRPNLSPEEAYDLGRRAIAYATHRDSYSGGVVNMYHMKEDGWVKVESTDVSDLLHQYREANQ
Procedure, shortened: (§2)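 Human c-20S (from red blood cells; β5c 0.2 nM final) or i-20S (from PBMC; β5i 0.4 nM final), activated with 0.02% SDS. Buffer 20 mM HEPES, 0.5 mM EDTA, pH 7.5; 3-fold compound series from 100 μM.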

[3] = molecular target: T3, Proteasome Macropain subunit MB1 (Homo sapiens, UniProt P28074); assay: Inhibition of human 20S constitutive proteasome beta-5c subunit using Suc-LLVY-AMC as substrate measured over 1.5 to 2 hrs by plate reader assay; procedure, shortened: as §2
T3 sequence (P28074 whole entry): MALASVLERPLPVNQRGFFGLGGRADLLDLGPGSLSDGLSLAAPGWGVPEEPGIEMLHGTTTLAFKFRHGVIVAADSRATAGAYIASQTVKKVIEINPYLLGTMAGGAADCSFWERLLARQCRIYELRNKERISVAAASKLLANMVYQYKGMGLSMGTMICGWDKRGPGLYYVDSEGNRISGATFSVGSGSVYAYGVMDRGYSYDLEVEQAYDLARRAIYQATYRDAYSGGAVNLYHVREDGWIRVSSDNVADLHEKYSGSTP

[4] = molecular target: T4, 20S immunoproteasome beta-1i subunit (Homo sapiens, UniProt P28065); assay: Inhibition of human 20S immunoproteasome beta-1i subunit at 100 uM using Z-LLE-AMC as substrate measured over 1.5 to 2 hrs by plate reader assay relative to control; conditions: probe Z-LLE-AMC, time 1.5-2 hrs
T4 sequence (P28065 whole entry): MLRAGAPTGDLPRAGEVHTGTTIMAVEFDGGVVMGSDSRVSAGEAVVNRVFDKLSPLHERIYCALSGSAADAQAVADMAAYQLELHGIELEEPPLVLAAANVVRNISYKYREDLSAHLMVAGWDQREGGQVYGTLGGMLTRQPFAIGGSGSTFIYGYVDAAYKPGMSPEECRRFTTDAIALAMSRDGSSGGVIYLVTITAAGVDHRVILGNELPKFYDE
Procedure, shortened: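 Human c-20S β1c or i-20S β1i, activated with 0.02% SDS, with 50 μM Z-LLE-AMC in 20 mM HEPES, 0.5 mM EDTA, pH 7.5. AMC fluorescence (ex 360/em 460 nm) recorded over 1.5–2 h.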

[5] = Stability of human liver microsomes assessed as intrinsic clearance at 1 uM measured upto 30 mins in presence of NADPH generating system by LC/MS-MS analysis; format: ADME, Microsome; conditions: 0.5 h
Procedure, shortened: (§3)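 Compound at 1 μM with human or mouse liver microsomes (0.2 mg protein/mL) in phosphate buffer pH 7.4, started with NADPH-generating system; 1% organic solvent. Incubated at 37 °C for 0, 15 and 30 min in duplicate, quenched with acetonitrile plus internal standard, analysed by LC/MS-MS. CLint = first-order k divided by protein concentration.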

[6] = test system: Mycobacterium tuberculosis; assay: Inhibition of intracellular 20S proteasome activity in Mycobacterium tuberculosis MHD1441 expressing Pup-GFP assessed as Pup-GFP accumulation measured after 4 days by fluorescence assay; format: cell-based; conditions: dose 0.1-33 µM, time 4.0 day
Procedure, shortened: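 Mtb H37Rv carrying pSCK1 (produces Pup-GFP), adjusted to OD 0.05 in 7H9. Compounds at 33, 11, 3.7, 1.2, 0.4 and 0.1 μM final, incubated 4 d at 37 °C. OD580 and fluorescence (ex 495/em 510 nm) read; RFU normalised to OD, then expressed as fold of DMSO control; ≥3 independent experiments.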

HepG2 = assay: Cytotoxicity against human HepG2 cells assessed as cell viability at 30 uM incubated for 72 hrs relative to control; format: cell-based; conditions: hepg2, 72 h
Procedure, shortened: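 HepG2 cells exposed to 30 μM compound for 72 h, then viability assessed.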

[7] = Stability in human plasma assessed as parent compound remaining incubated for 2 hrs by UPLC/MS analysis; format: ADME, cell-free; conditions: read-out: Stability
[8] = Stability of mouse liver microsomes assessed as intrinsic clearance at 1 uM measured upto 30 mins in presence of NADPH generating system by LC/MS-MS analysis; format: ADME, Microsome; conditions: 0.5 h; procedure, shortened: as §3
[9] = Permeability of compound by PAMPA; format: ADME
[10] = test system: Mycobacterium tuberculosis; assay: Inhibition of intracellular 20S proteasome activity in Mycobacterium tuberculosis assessed as accumulation of pupylated protein at 50 uM incubated for 48 hrs; format: cell-based
Procedure, shortened: (§4)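 Mtb CDC1551 dop::MycoMarT7 expressing Pup-GGE (no depupylation) treated 48 h with compound at 1, 3 or 10 μM, or carfilzomib at 50 μM. Pupylated proteins detected by anti-Pup immunoblot, with anti-PrcB as loading control.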

[11] = Kinetic solubility of compound in PBS at pH 6.8 incubated for 24 hrs by UPLC/MS analysis; format: physicochemical; conditions: read-out: Kinetic_solubility
[12] = molecular target: T5, Proteasome subunit beta type-10 (Homo sapiens, UniProt P40306); assay: Inhibition of human 20S immunoproteasome beta-2i subunit using Z-VLR-AMC as substrate measured over 1.5 to 2 hrs by plate reader assay; procedure, shortened: as §1
T5 sequence (P40306 whole entry): T1 sequence (P40306 whole entry)

[13] = test system: Mycobacterium tuberculosis; assay: Inhibition of Mycobacterium tuberculosis 20S proteasome expressed in Escherichia coli BL21(DE3) assessed as half life using Suc-LLVY-AMC as substrate by plate reader assay
[14] = test system: Mycobacterium tuberculosis; assay: Bactericidal activity against Mycobacterium tuberculosis under nitrosative stress condition; format: functional, organism-based
Procedure, shortened: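 Non-replicating Mtb Erdman held in Sauton's medium with 0.5 mM NaNO₂ at pH 5.5 to generate NO; killing measured as reported previously.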

[15] = test system: Mycobacterium tuberculosis; assay: Inhibition of intracellular 20S proteasome activity in Mycobacterium tuberculosis assessed as accumulation of pupylated protein incubated for 48 hrs; format: cell-based; conditions: dose 1-10 µM; procedure, shortened: as §4
[16] = test system: Mycobacterium tuberculosis; assay: Inhibition of Mycobacterium tuberculosis 20S proteasome expressed in Escherichia coli BL21(DE3) at 10 to 30 nM using Suc-LLVY-AMC as substrate by plate reader assay; conditions: dose 10-30 nM, TDE = time-dependent effect
[17] = Inhibition of Mycobacterium tuberculosis 20S proteasome expressed in Escherichia coli BL21(DE3) using Suc-LLVY-AMC as substrate by plate reader assay

SMILES	inhibition at 100 µM [1] [%]	IC50 [2] [µM]	IC50 [3] [µM]	inhibition at 100 µM [4] [%]	further results
O=C1CCCCCCCCCC[C@@H](C(=O)NCc2cccc3ccccc23)NC(=O)[C@H](CC(=O)N2CCCC2)N1	< 50	> 100	> 100	< 50	
O=C1CCCCCCCCOC[C@@H](C(=O)NCc2ccccc2F)NC(=O)[C@H](CC(=O)N2CCC[C@@H]2c2ccccc2)N1	< 50	> 100	> 100	< 50	CLH [5]: > 768 µL/min/mg; inhibition [6]: Dose-dependent effect; Activity (HepG2): 91%; remaining at 2 h [7]: 86%; CLH [8]: > 768 µL/min/mg; permeability [9]: 26 ×10⁻⁶ cm/s
CC(C)C[C@H](NC(=O)[C@H](CCc1ccccc1)NC(=O)CN1CCOCC1)C(=O)N[C@@H](Cc1ccccc1)C(=O)N[C@@H](CC(C)C)C(=O)[C@@]1(C)CO1					inhibition [10]: Active
O=C(N[C@H]1Cc2cccc(c2)Oc2ccc(cc2)C[C@@H](C(=O)NCc2ccccc2F)NC(=O)[C@H](CC(=O)N2CCC[C@@H]2c2ccccc2)NC1=O)c1ccccc1	< 50	> 100	> 100	< 50	
CC(=O)N[C@H]1Cc2cccc(c2)Oc2ccc(cc2)C[C@@H](C(=O)NCc2ccccc2F)NC(=O)[C@H](CC(=O)N2CCC[C@@H]2c2ccccc2)NC1=O	< 50	> 100	> 100	< 50	
O=C1CCc2cccc(c2)OCCCC[C@@H](C(=O)NCc2ccccc2F)NC(=O)[C@H](CC(=O)N2CCC[C@@H]2c2ccccc2)N1	< 50	> 100	> 100	< 50	CLH [5]: > 768 µL/min/mg; inhibition [6]: Dose-dependent effect; Activity (HepG2): 102%; remaining at 2 h [7]: 97%; CLH [8]: > 768 µL/min/mg; permeability [9]: 20.6 ×10⁻⁶ cm/s; solubility kinetic at 24 h [11]: 33 µg/mL (≈ 52.5 µM)
O=C1CCc2cccc(c2)OCCCC[C@@H](C(=O)NCc2ccccc2F)NC(=O)[C@H](CC(=O)N2CCC[C@@H]2C2CC2)N1	< 50	0.069	0.073	< 50	IC50 [12]: 44.5 µM
O=C1CCc2cccc(c2)OCCCC[C@@H](C(=O)NCc2ccccc2F)NC(=O)[C@H](CC(=O)N2CCC[C@H]2C2CC2)N1	< 50	0.87	1.5	< 50	
O=C1CCCCCCCCC[C@@H](C(=O)NCc2cccc3ccccc23)NC(=O)[C@H](CC(=O)N2CCCC2)N1	< 50	> 100	> 100	< 50	
O=C1CCc2cccc(c2)Oc2ccc(cc2)C[C@@H](C(=O)NCc2ccccc2F)NC(=O)[C@H](CC(=O)N2CCC[C@@H]2c2ccccc2)N1	< 50	> 100	> 100	< 50	T1/2 [13]: 16.5 min; Activity [14]: Dose-dependent effect; inhibition [15]: Dose-dependent effect; CLH [5]: > 768 µL/min/mg; inhibition [16]: Tde; inhibition [6]: Dose-dependent effect; Activity (HepG2): 98%; remaining at 2 h [7]: 94%; CLH [8]: > 768 µL/min/mg; Ki [17]: 0.0121 µM; permeability [9]: 22.7 ×10⁻⁶ cm/s; solubility kinetic at 24 h [11]: 1.4 µg/mL (≈ 2.11 µM)
O=C1CCc2cccc(c2)Oc2ccc(cc2)C[C@@H](C(=O)NCc2ccccc2F)NC(=O)[C@H](CC(=O)N2CCCC2)N1	< 50	21.1	> 100	< 50	
O=C1CCCCCCCCOC[C@@H](C(=O)NCc2cccc3ccccc23)NC(=O)[C@H](CC(=O)N2CCCC2)N1	< 50	> 100	> 100	< 50	
O=C1N[C@@H](CC(=O)N2CCCC2)C(=O)N[C@H](C(=O)NCc2cccc3ccccc23)CCCCCCCCCC1Cc1ccccc1 (stereo partly drawn)	< 50	> 100		< 50	
CCN(CC)C(=O)C[C@H](NC(=O)CCc1ccccc1)C(=O)N[C@@H](Cc1ccc(F)cc1)C(=O)NCc1cccc2ccccc12		54.7	70		
O=C1CCc2cccc(c2)OCCCC[C@@H](C(=O)NCc2ccccc2F)NC(=O)[C@H](CCN2CCC[C@@H]2c2ccccc2)N1		47.3	86.2		
